According to paper PMC4258449 (Nitric oxide : biology and chemistry / official journal of …, 2014):
Where two headings read alike, the source gives them in different places. Each block holds one compound with its values, some of them ahead of it.

Legend:
[1] = physiological conditions; cited from earlier work
[2] = test system: MDA-MB-231 and MCF-7 cells; settings: cited from earlier work
[3] = assay type: physicochemical; settings: for half-life: assay buffer: 50 µM DTPA in phosphate-buffered saline; for k (decomposition rate constant): pH 7.4, 37 °C, assay buffer
MCF-7 cells = test: Clonogenic cell viability assay; assay type: cell-based, human; settings: MCF-7, 0.5–20 mM, 24 h treatment
Summary of the method: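 MCF-7 cells in RPMI 1640 with 10% FBS and penicillin/streptomycin at 37 °C, 5% CO2, were seeded at 400,000 per 60-mm dish and grown 48 h. They were exposed in growth medium for 24 h, PBS-washed twice, trypsinized, counted and replated at 100, 1,000 or 10,000 per plate in triplicate. Colonies were crystal-violet stained after 10–12 d and counted. Experiments were repeated at least twice; mean ± SD.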

[4] = test system: MDA-MB-231 breast cancer cells; test: Intracellular HNO/NO release with DAF-FM-2DA; assay type: cell-based, human; settings: 10 µM donor, MDA-MB-231 cells loaded with 10 µM DAF-FM-2DA, 37 °C
Summary of the method: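 They then received 10 µM donor, given as ionic diazeniumdiolates in 10 mM NaOH or the ester-protected form in ethanol (<0.1%). The rise in fluorescence (ex 485/em 535 nm) was followed over time at 37 °C. n = 2, six replicates per plate; mean ± SD.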

[5] = test system: MCF-7 or MDA-MB-231 cells; test: MTT viability assay; assay type: cell-based, human; settings: read-out: IC50 (cytotoxicity), 48 h, 10–100 µM
Summary of the method: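 Breast cancer cells were seeded at 8,000–10,000 per well and grown overnight. They were treated 48 h with test compound (10–100 µM) or ethanol vehicle (<0.1% v/v). MTT (5 mg/mL solution) was added for 1 h at 37 °C, medium was removed, formazan was dissolved in DMSO, and absorbance was read at 550 nm. Growth inhibition was expressed as % of matching control; n ≥ 3, mean ± SD.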

MDA-MB-231 cells = test: MTT viability assay, 5 combined with tamoxifen; assay type: cell-based, human
[6] = guinea pig, pH 7.4

SMILES: [Na+].[Na+].[O-][N+]([O-])=NO [Angeli’s salt, sodium trioxodinitrate]
- half-life [1]: ~ 2 min
- concentration range inhibiting proliferation [2]: millimolar range

SMILES: CC(=O)OCON=[N+]([O-])NC1CCCC1 [Compound 5, O^2-(Acetoxymethyl) 1-(cyclopentylamino)diazen-1-ium-1,2-diolate]
- decomposition rate constant at pH 9 ([3]; absence of serum, pH 9): 5.0 × 10^−3 s^−1
- half-life of decomposition ([3]; pH 7.4): 21 min
- DAF-FM fluorescence signal relative to the four ionic compounds [4]: ~ 3 fold
- IC50 [5]: ~100 µM
- viability (MDA-MB-231 cells; 5 at 75 µM, 48 h, MB-231 cells): 75 ± 6%
- half-life of decomposition in the presence of serum esterases [6]: 5.8 min

SMILES: CC(C)N[N+]([O-])=N[O-].[Na+] [IPA/NO, sodium 1-(N-isopropylamino)diazen-1-ium-1,2-diolate]
- half-life [1]: 6.7 min

SMILES: CC/C(=C(\c1ccccc1)c1ccc(OCCN(C)C)cc1)c1ccccc1 [tamoxifen, Tamoxifen, reference compound]
- viability at 10 µM (MDA-MB-231 cells; Homo sapiens, MDA-MB-231, 48 h): 76 ± 13%

Further lines, with some results ahead:

- half-life ([3]; pH 7.4): 3.6 ± 0.08 min
- k (decomposition rate constant) [3]: 3.2 ± 0.07 × 10^−3 s^−1
SMILES: [Na+].[O-]N=[N+]([O-])NC1CCCC1 [Compound 1, Sodium 1-(N-cyclopentylamino)diazen-1-ium-1,2-diolate]
- cytotoxicity (clonogenic assay) (MCF-7 cells): lowest cytotoxicity

- half-life ([3]; pH 7.4): 6.1 ± 0.02 min
SMILES: [Na+].[O-]N=[N+]([O-])NC1CCCCC1 [Compound 2, Sodium 1-(N-cyclohexylamino)diazen-1-ium-1,2-diolate]

- half-life ([3]; pH 7.4): 5.9 ± 0.04 min
SMILES: [Na+].[O-]N=[N+]([O-])NC1CCCCCC1 [Compound 3, Sodium 1-(N-cycloheptylamino)diazen-1-ium-1,2-diolate]

- half-life ([3]; pH 7.4): 5.4 ± 0.07 min
- k (decomposition rate constant) [3]: 2.1 ± 0.02 × 10^−3 s^−1
SMILES: [Na+].[O-]N=[N+]([O-])NC1CCCCCCC1 [Compound 4, Sodium 1-(N-cyclooctylamino)diazen-1-ium-1,2-diolate]
